PKD1 inh = blocks activity of human protein kinase D1 | PKD1 kinase fluorescence polarization assay | 200,000 compounds, 0.056% hits | inhibition, % (no concentration beside the values) | AID 797 | Q15139; in the data active = inhibition above about 50%
Hsp70 activator = transcriptional activators of Hsp70. HeLa Hsp70 promoter luciferase reporter, luminescence; scaled: vehicle 0, proteasome-inhibitor control 100%. activation, % at 10 µM. 200,000 compounds, 0.04% hits. AID 1203;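 active = activation above the mean across all tested compounds plus 3 SD, cutoff set per campaign, cut at about 5.5% in these data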;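 note: 100% = MG132 at 30 µM as the positive control and 0% = DMSO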
p97 ATPase inh = human p97 ATPase inhibition. AID 1481. P55072. 220,000 compounds, 0.42% hits. recombinant p97 ATPase, Kinase-Glo ATP luminescence, 3 h. inhibition, % at 8 µM; in the data active = inhibition above about 15%;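 note: 0% = DMSO vehicle and 100% = wells lacking enzyme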
RBBP9 inh = blocks human serine hydrolase RBBP9; O75884; recombinant RBBP9, FP-Rh probe fluorescence polarization; inhibition, % at 7.94 µM; 220,000 compounds, 0.2% hits; AID 1515;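 active = inhibition above the campaign mean of all tested compounds plus 3 SD, cut at about 14% in these data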;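 note: plate controls were DMSO wells with RBBP9 for no effect and wells lacking RBBP9 protein for full effect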
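Test system – recombinant human RBBP9 · Input – RBBP9 2.5 µM in dispensing solution, pre-mixing · Medium – Tris buffer pH 8.0, NaCl, Pluronic · Schedule – preincubation 30 min plus labeling 45 min at 25 °C · Measured by – fluorescence polarization · Measure – % inhibition · Controls – DMSO and no-protein wells · Replicates – one well per compound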
PP5 primary = blocks human protein phosphatase 5 activity; P53041; purified PP5c, OMFP substrate fluorescence; inhibition, % at 6.7 µM; 320,000 compounds, 0.18% hits; AID 1987;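 active = inhibition above the campaign's mean inhibition across all tested compounds plus 3 SD, cut at about 9.5% in these data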;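 note: 0% = DMSO only and 100% = 100 µM cantharidin control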
PP1 counter = blocks human PP1-alpha phosphatase, a PP5 counter-screen; P62136; inhibition, % at 6.7 µM; AID 2235; 320,000 compounds, 0.9% hits; purified PP1alpha, OMFP fluorescence;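 active = inhibition above the mean inhibition of all tested compounds plus 3 SD, computed separately for each screening campaign, cut at about 15% in these data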
Target sequence (P62136 whole entry, looked up): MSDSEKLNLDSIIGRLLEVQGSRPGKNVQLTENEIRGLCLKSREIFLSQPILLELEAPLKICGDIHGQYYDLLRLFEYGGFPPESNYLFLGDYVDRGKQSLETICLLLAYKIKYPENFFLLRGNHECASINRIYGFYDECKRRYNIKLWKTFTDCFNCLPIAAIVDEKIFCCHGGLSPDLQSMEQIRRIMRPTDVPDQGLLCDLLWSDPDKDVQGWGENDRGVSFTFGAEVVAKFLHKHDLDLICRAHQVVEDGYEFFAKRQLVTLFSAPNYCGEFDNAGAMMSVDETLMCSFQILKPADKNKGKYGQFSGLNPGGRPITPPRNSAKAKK
p97 confirm = human p97 ATPase inhibition, confirmation; shares compounds with p97 ATPase inh; AID 1517; 760 compounds, 44% hits; inhibition, % at 8 µM; recombinant p97 ATPase, Kinase-Glo ATP luminescence;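 active = percent inhibition of p97 ATPase above a set limit, the primary screen's mean plus 3 SD, cut at about 15% in these data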;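 note: 0% = DMSO wells and 100% = wells lacking p97 protein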
* = called active by the depositor; . = no result shown. This is a sample that favours compounds with a hit; in the whole collection about 1.5% have one here.

SMILES	PKD1 inh	Hsp70 activator	p97 ATPase inh	RBBP9 inh	PP5 primary	PP1 counter	p97 confirm
COC(=O)c1sccc1NC(=O)C1C2C=CC(O2)C1C(=O)O (stereo unspecified)	-21	0	1	-6	1	-3	.
COc1cccc(Nc2ncnc3ccccc23)c1	10	0	2	-2	2	0	.
CC(=O)C1=C(O)C(=O)N(c2ccc(Br)cc2)C1c1cccc([N+](=O)[O-])c1 (stereo unspecified)	.	.	.	.	5	4	.
N#Cc1c(NC(=O)c2ccccc2Cl)n(Cc2ccccc2)c2nc3ccccc3nc12	1	0	38*	-3	6	22*	47*
CCOC(=O)/C(C(N)=NCCO)=C(/O)c1ccccc1	5	0	24*	-7	-3	-5	4
COc1ccc(C)cc1C1=CC(=O)C[C@H](c2ccc(F)cc2)C1	.	.	.	.	3	0	.
O=c1c(-c2ccc([N+](=O)[O-])cc2)coc2c(O)c(O)ccc12	.	.	18*	-3	0	0	24*
CCOc1cc(/C=N/n2cnnc2)ccc1OCC(=O)Nc1ccccc1OC	14	0	1	-9	4	1	.
CC(=O)OCC(=O)C1=CCC2C3CCC4=CC(=O)C=CC4(C)C3(F)C(OC(C)=O)CC12C (stereo unspecified)	3	0	15*	0	2	2	7
Cc1ccc(C)c(C(=O)C(C)Sc2nc3nn(-c4ccccc4)c(=O)c-3c3n2CCCCC3)c1 (stereo unspecified)	.	.	.	.	-1	-1	.
COc1ccc(/C=C2\SC(=S)NC2=O)cc1OS(=O)(=O)c1ccc(NC(C)=O)cc1	-3	0	10	-13	.	.	.
COc1ccc(C(=O)NNC(=O)c2snnc2C)cc1	.	.	4	-1	0	-4	.
CCSc1nnc(NC(=O)CCN2C(=O)C3CCCCC3C2=O)s1 (stereo unspecified)	.	.	.	.	-1	-4	.
C=C1c2cccc(O)c2C(O)=C2C(=O)[C@]3(O)C(O)=C(C(N)=O)C(=O)[C@@H](N(C)C)[C@@H]3[C@@H](O)[C@H]12	8	0	63*	37*	1	50*	8
O=C(COC(=O)c1ccc(CO)cc1)Nc1ccc2ccccc2c1	.	.	.	.	1	7	.
CC(C)=CCC1=C(OCC(=O)O)C(=O)c2ccccc2C1=O	.	.	32*	1	5	-2	29*
O=C(C[n+]1ccccc1)Nc1ccccc1[N+](=O)[O-]	.	.	.	.	1	0	.
O=C1CCCC/C1=C\Nc1ccc(O)cc1	-3	0	21*	10	3	0	7
CCOc1ccc(NC(=O)c2ccc(NC(=S)NC3CCCCC3)cc2)cc1	-1	0	15*	-3	0	8	9
O=C(C(c1ccccc1)c1ccccc1)N1CCN(Cc2ccco2)CC1	-4	0	1	-10	2	3	.
COc1cccc(-c2cc(C(F)(F)F)n3nc(C(=O)Nc4c(C)n(C)n(-c5ccccc5)c4=O)cc3n2)c1	3	0	4	-1	0	0	.
Cc1c(C(=O)OCC(=O)N(C)C2CCS(=O)(=O)C2)oc2ccc(Br)cc12 (stereo unspecified)	.	.	-11	-9	10	-1	.
CC1=Nc2ccccc2/C1=C/c1sc(=S)n(-c2cccc(C(=O)O)c2)c1O	-2	0	16*	-4	.	.	35*
CCOc1ccc(-c2n[nH]c(=S)c3ccccc23)cc1	.	.	.	.	-1	1	.
C#CCOCCOCCOCCNc1nc(N2CCN(C(=O)C(Cc3ccc(O)cc3)n3cc(C(N)CC(C)C)nn3)CC2)nc(N2CCN(C(=O)C(Cc3cc4ccccc4[nH]3)n3cc(C(N)Cc4ccc(O)cc4)nn3)CC2)n1 (stereo unspecified)	7	0	19*	4	2	17*	20*
SMILES	PKD1 inh	Hsp70 activator	p97 ATPase inh	RBBP9 inh	PP5 primary	PP1 counter	p97 confirm
CC(C)NC(=O)NC(=O)CN1C(=O)NC(Cc2c[nH]c3ccccc23)C1=O (stereo unspecified)	-9	0	4	-4	-1	-2	.
COc1cc(/C=N/N=C(N)N)ccc1OCc1ccc(Cl)cc1	-4	0	8	-9	2	14	.
CCOc1ccccc1NC(C)C(=O)NC(=O)NC1CCCCC1 (stereo unspecified)	.	.	.	.	-1	-3	.
CCOc1ccccc1C(=O)Nc1cc(Cl)ccc1O	6	0	18*	-2	7	2	23*
Cc1cccc(C(CC(=O)O)NC(=O)C(F)(F)F)c1 (stereo unspecified)	3	0	3	-2	-1	1	.
COC(=O)COc1ccc(=O)n(-c2ccccc2)n1	-11	0	18*	-4	0	-2	5
